# Mcl1 Noxa PPI = Mcl-1/Noxa interaction inhibition | TR-FRET Mcl-1/Noxa peptide binding, 2 h | AID 1022 | Q07820 | hit rate 1.5% among 220,000 | inhibition, % at 21.7 µM;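 active means compounds that cut the protein-peptide binding signal by more than 50% relative to plate controls in a single-dose test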;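 further: His-tagged Mcl-1 with rhodamine Noxa BH3 peptide and terbium anti-His antibody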
# Bim-Mcl-1 = inhibitors of Bim-Mcl-1 interaction, human; Bead-based flow cytometry, Bim peptide-Mcl-1 binding; hit rate 0.1% among 190,000; inhibition, % at 10 µM; in the data active means inhibition above about 40%
# EBV gp42 inh = blocks Epstein-Barr virus glycoprotein 42 binding. Fluorescence polarization binding assay, mP read-out. inhibition, % (tested at 21.74 µM). hit rate 0.42% among 220,000; in the data active means inhibition above about 50%
# Target sequence (Q1HVG2 whole entry, looked up): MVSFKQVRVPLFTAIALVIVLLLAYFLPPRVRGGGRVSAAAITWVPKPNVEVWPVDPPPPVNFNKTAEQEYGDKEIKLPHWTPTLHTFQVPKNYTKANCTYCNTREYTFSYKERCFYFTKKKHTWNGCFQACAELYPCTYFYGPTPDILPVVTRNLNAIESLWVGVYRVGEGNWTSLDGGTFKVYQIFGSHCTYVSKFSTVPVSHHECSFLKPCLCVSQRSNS
# RBBP9 inh = inhibitors of human serine hydrolase RBBP9. recombinant RBBP9, FP-Rh probe fluorescence polarization. inhibition, % at 7.94 µM. hit rate 0.2% among 220,000. AID 1515;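 active means inhibition above the campaign mean of all tested compounds plus 3 SD, cut at about 14% in these data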
# Target sequence (O75884 whole entry, looked up): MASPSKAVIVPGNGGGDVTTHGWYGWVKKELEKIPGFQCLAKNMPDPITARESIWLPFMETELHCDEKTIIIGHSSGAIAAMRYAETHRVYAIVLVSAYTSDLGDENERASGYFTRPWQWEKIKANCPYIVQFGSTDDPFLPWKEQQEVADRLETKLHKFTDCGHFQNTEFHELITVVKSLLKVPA
#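 Test system: recombinant human RBBP9; Timing: 30 min then 45 min, 25 °C; Detection: fluorescence polarization; Control set: RBBP9 with DMSO as uninhibited control, no-protein wells as full inhibition; Compound dosing: one concentration, 7.94 µM nominal, 0.794% DMSO; Probe or stimulus: FP-Rh activity-based probe, 375 nM before mixing.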
# MCL1 BIM primary = disrupts human MCL1 binding to BIM-BH3 peptide; GST-MCL1 / FITC-Bim-BH3 fluorescence polarization; inhibition, % at 10.9 µM; hit rate 0.68% among 320,000; AID 2057;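 active means inhibition above the mean inhibition of all tested compounds plus 3 SD, set per campaign, cut at about 40% in these data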;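 further: higher means more loss of mP so more displacement of Bim peptide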
# Mcl1 Bid PPI = disrupts binding of human Mcl-1 to Bid peptide; inhibition, % at 21.7 µM; Q07820; AID 1021; hit rate 0.97% among 220,000; TR-FRET Mcl-1/Bid-Dy647 peptide binding, 1536-well;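 active means compounds that cut the binding signal by more than half at the single screening dose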;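 further: His-tagged Mcl-1 with europium anti-His antibody binding Bid BH3 peptide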
# A number is an active result; 0 = inactive; - = not tested or not shown. Hits are enriched below; roughly 2.2% of the tested compounds scored in any of these assays.
SMILES,Mcl1 Noxa PPI,Bim-Mcl-1,EBV gp42 inh,RBBP9 inh,MCL1 BIM primary,Mcl1 Bid PPI
C#Cc1ccc([C@@H]2C=C(C(=O)NCc3ccccc3)O[C@H](OCc3ccc(CO)cc3)C2)cc1,0,0,0,0,0,0
CCC(=O)NCc1ccc2[nH]c(C)cc2c1,0,0,0,0,0,0
CCOC(=O)c1cc(S(=O)(=O)N2CCN(C3CCCCC3)CC2)cn1C,-,-,-,-,0,-
CC(C)N1C(=O)/C(=C/c2nc3ccccc3c(=O)n2-c2ccccc2)c2ccccc21,55,0,0,0,0,78
Cc1ccc(NC(=S)Nc2ccc(Cl)c(Cl)c2)c(OC(F)F)c1,0,0,0,0,0,0
Cc1cc([N+](=O)[O-])ccc1-c1ccc(/C=N/NC(=O)Cc2ccccc2)o1,0,0,89,0,0,0
COc1cc(/C=N/Nc2nn3cnnc3c3ccccc23)ccc1O,68,0,0,0,0,0
COc1ccc2[nH]cc(CCNC(=O)Nc3ccccc3C)c2c1,-,-,-,-,0,-
O=C(CN1CCN(c2ccccc2O)CC1)Nc1cc([N+](=O)[O-])ccc1Cl,67,0,0,0,0,0
CC(C)(C)OC(=O)N1CCN(C(=O)Nc2ccc3c(c2)OCCO3)CC1,0,0,0,0,0,0
O=C1CCCc2oc3c(cc(NS(=O)(=O)c4ccc5c6c(cccc46)C(=O)N5)c4ccccc43)c21,61,-,0,0,0,0
CCC(C)c1ccccc1NC(=O)C(C)NCCN(C)C (configuration not stated),0,-,0,0,0,60
CCN(c1ccc(NC(=O)CN2C(=O)NC3(CCOc4ccccc43)C2=O)cc1)C(C)C (configuration not stated),65.8,0,0,0,0,0
O=C(Cn1cnc2ccccc2c1=O)Nc1ccc(S(=O)(=O)N2CCOCC2)cc1,0,0,0,0,0,0
Cc1c(O)nc(SCC(=O)Nc2ccc3c4c(cccc24)CC3)n(-c2ccc(F)cc2)c1=O,0,0,0,0,0,0
CCCOc1ccc(NC(=O)CC2Nc3ccccc3NC2=O)cc1 (configuration not stated),0,0,0,0,0,0
CCOC(=O)c1c(C)oc2c1c1c(c3ccccc32)OCN(CCCC(=O)O)C1,52.6,-,0,0,0,0
CC(NC(=O)c1ccc(Br)s1)c1ccncc1 (configuration not stated),0,0,0,0,0,0
Cc1ccc2c(c1)CCCN2C(=O)CCc1nc2ccccc2c(=O)[nH]1,-,-,-,-,0,-
COc1ccc(C(=O)Nc2nc3cc(OC)c(OC)cc3c(=O)[nH]2)cc1,0,0,0,0,0,99
COc1cccc(C(=O)NC2C(=O)N3C(C(=O)O)=C(COC(C)=O)CSC23)c1 (configuration not stated),-,-,-,-,0,-
Cc1ccc(S(=O)(=O)Nc2nc3ccccc3nc2NCc2ccco2)cc1,0,0,0,0,43,0
CC(C)NC(=O)c1cc(-c2cccs2)nc2ccccc12,-,-,-,-,0,-
Cc1c(C(=O)OCC(C)C)[nH]c2c1C(=O)CC(c1ccco1)C2 (configuration not stated),0,0,0,0,0,0
COc1ccccc1NC(=O)COC(=O)c1ccc(S(=O)(=O)NCc2ccco2)cc1,0,0,0,0,0,0
SMILES,Mcl1 Noxa PPI,Bim-Mcl-1,EBV gp42 inh,RBBP9 inh,MCL1 BIM primary,Mcl1 Bid PPI
COc1ccccc1CNC(=O)COC(=O)C12CC3CC(CC(O)(C3)C1)C2,-,-,-,-,0,-
CCC(CC)C(=O)Oc1c(Sc2ccccc2[N+](=O)[O-])c(C)nn1C(C)(C)C,0,0,0,0,0,91.2
C/C=C(/C)C(=O)Nc1cccc(C2=NOC3(C2)C[C@H](C(N)=O)N(C(=O)c2ccc(Cl)cc2)C3)c1 (some centres not stated),0,-,0,-,0,0
Cc1ccc(NS(=O)(=O)c2ccc(C)c(C(=O)NCC(c3ccccc3)N(C)C)c2)cc1 (configuration not stated),-,-,-,-,0,-
C(=C\c1ccco1)/c1ccc2ccccc2n1,74,-,0,0,0,0
CC[C@@]1(O)C(=O)OCc2c1cc1n(c2=O)Cc2cc3c(N)cccc3nc2-1,0,-,0,-,0,0
CNC(=O)NC1CCCc2ccccc21 (configuration not stated),92,0,0,0,0,0
Cn1cnnc1SCC(=O)Nc1cccc(S(=O)(=O)N2CCCCCC2)c1,0,0,0,0,0,0
CCOc1ccc(N2C(=O)/C(=C\c3ccc(OC)c(O)c3)S(=O)(=O)C2c2cccc([N+](=O)[O-])c2)cc1 (configuration not stated),0,0,0,0,0,0
CCOC(=O)c1sc(Nc2nc3cc4c(cc3s2)OCO4)cc1C,65.4,-,0,0,0,0
Cc1cc2oc(C(=O)Nc3ccc(S(=O)(=O)N4CCCC(C)C4)cc3)cc(=O)c2cc1Cl (configuration not stated),0,0,0,0,0,0
COc1ccc2c3c(cccc13)N(C)N=C2C,87,0,0,0,87,0

# Screening data from PubChem BioAssay.
